Laboratory results taken from ChEMBL document CHEMBL3804761, “Synthesis of a stable and orally bioavailable englerin analogue” (Bioorg Med Chem Lett, 2016).

Legend:
Format in all cases: functional
SK-MEL-28 = assay: Growth inhibition of human SK-MEL-28 cells assessed as cell growth at 10 uM incubated for 48 hrs by sulforhodamine B assay relative to control; conditions: SK-MEL-28, 48 h, read-out: Activity
Procedure, shortened: (§1)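 Run in the standard NCI 60-cell-line screen. Cells were exposed to drug for two days, and the read-out was sulforhodamine B staining. Compound was tested at a single final concentration of 10 µM in every line, and results are reported as growth percent.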

[1] = Growth inhibition of human Hs 578T cells assessed as cell growth at 10 uM incubated for 48 hrs by sulforhodamine B assay relative to control; conditions: read-out: Activity
[2] = Growth inhibition of human HCT15 cells assessed as cell growth at 10 uM incubated for 48 hrs by sulforhodamine B assay relative to control; conditions: HCT-15, 48 h, read-out: Activity; procedure, shortened: as §1
NCI-H23 = assay: Growth inhibition of human NCI-H23 cells incubated for 48 hrs by sulforhodamine B assay; conditions: NCI-H23, 48 h
Procedure, shortened: (§2)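 NCI 60-cell-line panel, standard protocol. Cells exposed to compound for two days, growth read by sulforhodamine B staining. Tested at five 10-fold dilutions, top concentration 100 µM, to give dose-response curves.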

[3] = Growth inhibition of human OVCAR5 cells incubated for 48 hrs by sulforhodamine B assay; conditions: OVCAR-5, 48 h; procedure, shortened: as §2
[4] = Growth inhibition of human SF539 cells assessed as cell growth at 10 uM incubated for 48 hrs by sulforhodamine B assay relative to control; conditions: SF-539, 48 h, read-out: Activity
Procedure, shortened: (§3)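 Single-dose screen in the NCI 60-cell-line panel at one final concentration of 10 µM. Two-day drug exposure with a sulforhodamine B endpoint. Values are growth percent for each cell line.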

[5] = Growth inhibition of human SKOV3 cells incubated for 48 hrs by sulforhodamine B assay; conditions: SK-OV-3, 48 h
Procedure, shortened: (§4)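 Tested in the standard NCI 60-cell-line protocol with two-day drug exposure and a sulforhodamine B endpoint. Compounds were first screened at a single final concentration of 10 µM, reported as growth percent. They were then run as five 10-fold dilutions starting from a high concentration of 100 µM to give dose-response curves.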

[6] = Growth inhibition of human HOP62 cells incubated for 48 hrs by sulforhodamine B assay; conditions: HOP-62, 48 h; procedure, shortened: as §2
[7] = Growth inhibition of human SNB75 cells incubated for 48 hrs by sulforhodamine B assay; conditions: SNB-75, 48 h; procedure, shortened: as §4
[8] = Growth inhibition of human SF295 cells incubated for 48 hrs by sulforhodamine B assay; conditions: SF-295, 48 h; procedure, shortened: as §2
NCI-H226 [9] = assay: Growth inhibition of human NCI-H226 cells incubated for 48 hrs by sulforhodamine B assay; conditions: NCI-H226, 48 h; procedure, shortened: as §2
[10] = Growth inhibition of human OVCAR3 cells assessed as cell growth at 10 uM incubated for 48 hrs by sulforhodamine B assay relative to control; conditions: OVCAR-3, 48 h, read-out: Activity; procedure, shortened: as §1
786-0 = assay: Growth inhibition of human 786-0 cells incubated for 48 hrs by sulforhodamine B assay; conditions: 786-0, 48 h; procedure, shortened: as §2
MDA-MB-435 = assay: Growth inhibition of human MDA-MB-435 cells incubated for 48 hrs by sulforhodamine B assay; conditions: MDA-MB-435, 48 h; procedure, shortened: as §2
M14 [11] = assay: Growth inhibition of human M14 cells incubated for 48 hrs by sulforhodamine B assay; conditions: M14, 48 h; procedure, shortened: as §2
NCI-H226 [12] = assay: Growth inhibition of human NCI-H226 cells assessed as cell growth at 10 uM incubated for 48 hrs by sulforhodamine B assay relative to control; conditions: NCI-H226, 48 h, read-out: Activity; procedure, shortened: as §1
[13] = Growth inhibition of human HCC2998 cells assessed as cell growth at 10 uM incubated for 48 hrs by sulforhodamine B assay relative to control; conditions: HCC 2998, 48 h, read-out: Activity; procedure, shortened: as §3
NCI-H460 = assay: Growth inhibition of human NCI-H460 cells assessed as cell growth at 10 uM incubated for 48 hrs by sulforhodamine B assay relative to control; conditions: NCI-H460, 48 h, read-out: Activity; procedure, shortened: as §1
[14] = Growth inhibition of human HOP92 cells assessed as cell growth at 10 uM incubated for 48 hrs by sulforhodamine B assay relative to control; conditions: HOP-92, 48 h, read-out: Activity; procedure, shortened: as §3
[15] = Growth inhibition of human HCT116 cells incubated for 48 hrs by sulforhodamine B assay; conditions: HCT-116, 48 h; procedure, shortened: as §2
U-251 = assay: Growth inhibition of human U251 cells assessed as cell growth at 10 uM incubated for 48 hrs by sulforhodamine B assay relative to control; conditions: U-251, 48 h, read-out: Activity
Procedure, shortened: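 NCI 60-cell line standard protocol, one-dose screen: single final concentration 10 µM, 2-day drug exposure, sulforhodamine B (SRB) endpoint; read-out is growth percent relative to untreated control.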

[16] = Growth inhibition of human COLO205 cells assessed as cell growth at 10 uM incubated for 48 hrs by sulforhodamine B assay relative to control; conditions: COLO 205, 48 h, read-out: Activity; procedure, shortened: as §1
[17] = Growth inhibition of human Hs 578T cells incubated for 48 hrs by sulforhodamine B assay
[18] = Growth inhibition of human HCC2998 cells incubated for 48 hrs by sulforhodamine B assay; conditions: HCC 2998, 48 h; procedure, shortened: as §2
[19] = Growth inhibition of human OVCAR8 cells assessed as cell growth at 10 uM incubated for 48 hrs by sulforhodamine B assay relative to control; conditions: OVCAR-8, 48 h, read-out: Activity; procedure, shortened: as §1
A498 = assay: Growth inhibition of human A498 cells incubated for 48 hrs by sulforhodamine B assay; conditions: A498, 48 h
Malme-3M = assay: Growth inhibition of human MALME-3M cells assessed as cell growth at 10 uM incubated for 48 hrs by sulforhodamine B assay relative to control; conditions: read-out: Activity; procedure, shortened: as §1
M14 [20] = assay: Growth inhibition of human M14 cells assessed as cell growth at 10 uM incubated for 48 hrs by sulforhodamine B assay relative to control; conditions: M14, 48 h, read-out: Activity; procedure, shortened: as §1

What does the source list for `C/C(=C\C(=O)O[C@H]1[C@@H]2[C@H](C)CC[C@H]2[C@]2(C)O[C@@]1(C(C)C)C[C@H]2NC(=O)CO)c1ccccc1`?
growth at 10 µM (SK-MEL-28): 118%; growth at 10 µM [1]: -8.92%; growth at 10 µM [2]: 100%; GI50 (NCI-H23): 38.9 µM; LC50 (NCI-H23): > 100 µM; TGI (NCI-H23; read-out: pTGI (converted)): > 100 µM; GI50 [3]: 70.8 µM; LC50 [3]: > 100 µM; TGI ([3]; read-out: pTGI (converted)): > 100 µM; growth at 10 µM [4]: 91.2%; GI50 [5]: 30.2 µM; LC50 [5]: > 100 µM; TGI ([5]; read-out: pTGI (converted)): > 100 µM; GI50 [6]: 43.7 µM; LC50 [6]: > 100 µM; TGI ([6]; read-out: pTGI (converted)): > 100 µM; GI50 [7]: 12.3 µM; LC50 [7]: > 100 µM; TGI ([7]; read-out: pTGI (converted)): > 100 µM; GI50 [8]: 36.3 µM; LC50 (concentration causing 50% net cell kill) [8]: > 100 µM; TGI ([8]; read-out: pTGI (converted)): > 100 µM; GI50 (NCI-H226 [9]): 61.7 µM; LC50 (NCI-H226 [9]): > 100 µM; TGI (NCI-H226 [9]; read-out: pTGI (converted)): > 100 µM; growth at 10 µM [10]: 121%; GI50 (786-0): 33.9 µM; LC50 (786-0): > 100 µM; TGI (786-0; read-out: pTGI (converted)): > 100 µM; GI50 (MDA-MB-435): 33.9 µM; LC50 (MDA-MB-435): > 100 µM; TGI (MDA-MB-435; read-out: pTGI (converted)): > 100 µM; GI50 (M14 [11]): 44.7 µM; LC50 (M14 [11]): > 100 µM; TGI (M14 [11]; read-out: pTGI (converted)): > 100 µM; growth at 10 µM (NCI-H226 [12]): 90.7%; growth at 10 µM [13]: 104%; growth at 10 µM (NCI-H460): 106%; growth at 10 µM [14]: 87.1%; GI50 [15]: 32.4 µM; LC50 [15]: > 100 µM; TGI ([15]; read-out: pTGI (converted)): > 100 µM; growth at 10 µM (U-251): 91.8%; growth at 10 µM [16]: 107%; GI50 ([17]; read-out: GI50): 2.24 µM; GI50 ([17]; read-out: pGI50 (converted)): 2.24 µM; CC50 ([17]; read-out: pLC50 (the source's name) (converted)): > 100 µM; TGI ([17]; read-out: pTGI (converted)): 6.92 µM; GI50 [18]: 34.7 µM; LC50 [18]: > 100 µM; TGI ([18]; read-out: pTGI (converted)): > 100 µM; growth at 10 µM [19]: 61.2%; LC50 (A498): 23.4 µM; GI50 (A498; read-out: GI50): 1.15 µM; GI50 (A498; read-out: pGI50 (converted)): 1.15 µM; TGI (A498; read-out: pTGI (converted)): 4.27 µM; growth at 10 µM (Malme-3M): 95.9%; growth at 10 µM (M14 [20]): 100%
